Rows were chosen to be rich in hits. Some 3.7% of all compounds tested hit in one or more screens of this group.
NS3 helicase inh = inhibitors of HCV NS3 helicase, primary screen, biochemical, Cy5 molecular beacon fluorescence | NS3 helicase DNA unwinding | Hepatitis C virus NS3 helicase | inhibition, % at 10.9 µM | 290,000 tested, 0.56% active;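 active = inhibition above the mean of all tested compounds plus 3 SD, set per campaign, cut at about 35% in these data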;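 note: 0% = DMSO wells and 100% = thioflavine S control wells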
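Measured by: Cy5 fluorescence, 0 and 60 min reads / Assay system: NS3 helicase fragment of HCV / Control set: low DMSO, high thioflavine S at 110 µM / Times: 1 h reaction at 25 °C, ATP-initiated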
rCAG binder-1 = binders of r(CAG) RNA repeats, primary screen, biochemical, fluorescence. r(CAG) RNA repeat, TO-PRO-1 dye displacement fluorescence. inhibition, % at 3 µM. 370,000 tested, 1.3% active. AID 651821, 2012;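 active = inhibition above the plate cutoff, the mean of all test compounds on that plate plus 3 SD, cut at about 35% in these data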;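 note: 0% = DMSO alone and 100% = 100 µM mitoxantrone as full dye displacement; higher means more dye released from RNA so lower well fluorescence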
TAAR1 agonist = human TAAR1 agonists, primary screen, Fluo-8 calcium fluorescence, CHO RD-HGA16 cells. vehicle wells 0%, saturating PEA agonist 100%. activation, % at 3 µM. 360,000 tested, 0.99% active;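 active = activation above the mean activation of all test compounds in the run plus 3 SD, cut at about 38% in these data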
Target sequence (Q96RJ0 whole entry, looked up): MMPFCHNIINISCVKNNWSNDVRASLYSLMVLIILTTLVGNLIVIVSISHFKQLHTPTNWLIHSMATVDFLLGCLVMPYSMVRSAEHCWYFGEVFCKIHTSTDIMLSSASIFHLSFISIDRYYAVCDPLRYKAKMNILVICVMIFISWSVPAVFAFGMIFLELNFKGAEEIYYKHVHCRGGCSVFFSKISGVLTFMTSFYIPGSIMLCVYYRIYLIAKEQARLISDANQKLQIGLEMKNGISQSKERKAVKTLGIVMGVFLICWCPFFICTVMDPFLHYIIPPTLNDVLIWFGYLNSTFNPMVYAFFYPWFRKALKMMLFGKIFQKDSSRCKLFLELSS
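System: CHO-derived RD-HGA16 cells with stable Gα16 and human TAAR1. Times: 17-24 h plating, Fluo-8 75 min 37 °C, 30 min RT. Measured by: calcium-sensitive Fluo-8 signal, excitation 470-495, emission 515-575 nm. Read-out basis: % activation relative to PEA EC100 response. Control set: DMSO and PEA EC100. Repeats: no replicates (n 1).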
TAAR1 antagonist = human TAAR1 antagonists, primary screen, Fluo-8 calcium fluorescence, CHO RD-HGA16 cells; Trace amine-associated receptor 1 (Homo sapiens), Q96RJ0; antagonist; inhibition, % at 3 µM; 360,000 tested, 1.5% active; AID 624466, 2012;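 active = inhibition above a per-plate cutoff, the mean inhibition of test compounds on that plate plus 3 SD, cut at about 49% in these data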;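 note: 0% = DMSO plus EC80 beta-PEA response and 100% = DMSO alone without agonist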
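Test system – hTAAR1-expressing CHO RD-HGA16 cells, Gα16-coupled · Reagent – β-PEA at EC80 concentration, post-compound challenge · Compound dosing – 3 µM, single point · Timing – 140 s kinetic read after compound, 140 s after agonist · Detection – Fluo-8 intracellular calcium dye fluorescence, real-time kinetic reads · Control set – DMSO and EC80 PEA controls · Repeats – n of 1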
core dimer inh = inhibitors of HCV core protein dimerization, primary screen, biochemical, TR-FRET, high-throughput; inhibition, % at 5 µM; 300,000 tested, 0.33% active; TR-FRET GST/Flag-core106 dimerization, 1536-well;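 active = inhibition above the mean of all tested compounds plus 3 SD, set per screening campaign, cut at about 45% in these data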
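Assay system: GST-tagged and Flag-tagged HCV core protein residues 1-106 / Times: compound-protein-antibody incubation 4 h at 22.5 °C / Signal: time-resolved FRET, ex 340 nm, em 617 and 671 nm / Evaluation: % inhibition based on acceptor/donor emission ratio / Benchmarks: wells lacking GST-core106 and wells with excess unlabelled core106 / Repeats: singlicate, one well per compound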
rCAG bind conf = small molecules binding CAG repeat RNA – biochemical, fluorescence, confirmation. shares compounds with rCAG binder-1. r(CAG) RNA repeat, TO-PRO-1 dye displacement fluorescence. inhibition, % at 3 µM. 4,300 tested, 70% active. AID 652065, 2013;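 active = inhibition above a per-plate cutoff, the mean inhibition of sample wells plus 3 SD, cut at about 35% in these data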;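 note: loss of TO-PRO-1 fluorescence as compound displaces dye from 1x1 AA loop RNA; 0% = DMSO only wells and 100% = 100 µM mitoxantrone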
dCAG dye counter = displacement of TO-PRO-1 from CAG DNA duplex, counter-screen for rCAG RNA repeat binder project, biochemical, fluorescence, TO-PRO-1 dye, d(CAG) DNA oligo | shares compounds with rCAG binder-1 | d(CAG) DNA oligo TO-PRO-1 dye displacement | 4,300 tested, 94% active | inhibition, % at 3 µM | AID 652068, 2013;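 active = inhibition above its plate's cutoff, the mean test-well inhibition plus 3 SD, cut at about 4.8% in these data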;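 note: 0% = DNA dye mix with DMSO and 100% = 100 µM mitoxantrone; hits displace the dye from DNA and so lower well fluorescence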
DNA CAG DR = inhibitors of DNA CAG/GTC TO-PRO-1 complex, dose response, counter-screen for rCAG RNA repeat binder project, biochemical, fluorescence, TO-PRO-1 dye; shares compounds with rCAG binder-1; DNA CAG/GTC duplex TO-PRO-1 dye displacement fluorescence; IC50, µM; 250 tested, 20% active; AID 686960, 2013; in the data active = IC50 below about 10 µM
dCAG TOPRO ctr = TO-PRO-1 dye complex inhibitors on d(CAG) DNA, dose response, counter-screen, biochemical, fluorescence, late stage. shares compounds with rCAG binder-1. d(CAG) DNA duplex TO-PRO-1 dye displacement. IC50, µM. 30 tested, 80% active. AID 720649, 2013
rCAG binder-2 = molecules binding r(CAG) RNA repeats, late stage dose response, late-stage follow-up, biochemical, fluorescence, dose response, powder samples. IC50, µM. 30 tested, 100% active. shares compounds with rCAG binder-1. r(CAG) RNA TO-PRO-1 dye displacement. AID 720651, 2013
* marks the source's active call; other numbers are inactive results; i = inactive; · = no result shown. Unless noted, the rule behind the calls is not given here.

SMILES	NS3 helicase inh	rCAG binder-1	TAAR1 agonist	TAAR1 antagonist	core dimer inh	rCAG bind conf	dCAG dye counter	others
CN(CC(=O)Nc1cccc(F)c1)CC(=O)Nc1ccccc1[N+](=O)[O-]	10	-4	6	7	5	·	·
O=C1Nc2ccc3sc4ccccc4c3c2C1=O	-6	36*	-2	-9	1	17	14*
Cc1ccc(C2C(C#N)=C(N)Oc3n[nH]c(-c4ccccc4)c32)o1 (stereo not drawn)	9	41*	0	-8	-9	40*	20*
CCCCn1cnc2c(=O)[nH]ccc21	·	2	·	·	·	·	·
CC1=C(C#N)c2nc(N)c(C#N)c(C)c2/C1=C\c1ccc(-c2ccccc2C(=O)O)o1	16	46*	2	0	·	69*	32*	DNA CAG DR=i;dCAG TOPRO ctr=2.8*;rCAG binder-2=1.1*
COc1cc(/C=C2\SC(=Nc3ccccc3)N(Cc3ccco3)C2=O)ccc1OC(C)C(=O)O (stereo not drawn)	3	67*	4	-15	12	71*	29*	DNA CAG DR=i
COc1cc(NS(=O)(=O)c2ccc(N/C=C\C(=O)c3ccc(OC)c(OC)c3)cc2)nc(OC)n1	-2	35*	3	-23	10	46*	14*
CCCCCCC12C(=Cc3cc4c(cc31)OCCO4)c1cc(OC)c(OC)cc1C(CC(=O)O)N2C(=O)OC (stereo not drawn)	·	43*	2	10	·	35*	7.0*
Cc1ccc(S(=O)(=O)NN2C(=O)/C(=C/c3cccs3)SC2=S)cc1	17	63*	7	-5	6	55*	22*
O=C(Nc1cccc(S(=O)(=O)Nc2ccccc2Cl)c1)c1ccc(N2CCCC2)c([N+](=O)[O-])c1	2	61*	-1	9	44	44*	21*
Nc1nc2c(ncn2[C@@H]2O[C@H](C(=O)N[C@H](Cc3ccccc3)C(=O)NC3CCCCC3)[C@@H](O)[C@H]2O)c(=O)[nH]1	·	3	3	-19	·	·	·
CCOc1ccc(-c2[nH]ncc2Oc2ccccc2OC)c(O)c1	-15	7	1	27	2	·	·
CCCC[C@H](C(=O)N(CC)c1ccccc1)[C@@H](O)c1ccc(C(C)=O)cc1	·	-1	·	·	·	·	·
N#Cc1c(-c2ccco2)nc(SCC(=O)Nc2cccc(Cl)c2)[nH]c1=O	16	72*	0	-6	11	72*	27*	DNA CAG DR=i
CC1=NN(C(N)=S)C(=O)C1N=Nc1c(Br)cc(Br)cc1Br (stereo not drawn)	23	46*	39*	41	11	43*	13*	DNA CAG DR=>30
O=c1[nH]c(Nc2ccccc2)cc2cc(Br)ccc12	·	37*	36	35	42	14	15*
NC(=O)c1oc2ccccc2c1NC(=O)c1nc2ccccc2s1	-2	13	8	0	-15	·	·
CCCCCCCCCCCC(=O)NC(Cc1ccc(OC)c([N+](=O)[O-])c1)C(=O)O (stereo not drawn)	-47	44*	3	-3	10	43*	9.2*
Cn1c(=O)oc2cc(S(=O)(=O)N3CCN(c4cccc(C(F)(F)F)c4)CC3)ccc21	·	5	·	·	·	·	·
CC1=CC(c2ccc(Cl)cc2)n2nc(NS(=O)(=O)c3ccc(C)cc3)nc2N1 (stereo not drawn)	16	47*	6	10	13	52*	17*
COC(=O)[C@@H]1N=C(c2ccc(OC)cc2)O[C@]12C(=O)N(Cc1cn(Cc3ccccc3)nn1)c1cccc(Cl)c12	·	11	·	·	·	·	·
O=C(CSc1ncnc2nc[nH]c12)Nc1nnc(SCc2ccc(Cl)c(Cl)c2)s1	9	42*	6	0	30	61*	24*
O=C(Nc1nc2ccsc2c(=O)s1)c1ccco1	6	-1	1	-4	-2	·	·
Cn1c(=O)c(=O)n(C)c2cc(S(=O)(=O)N3CCC(Cc4ccccc4)CC3)ccc21	6	-1	17	-7	2	·	·
CCOC(=O)Cc1cc(=O)n2[nH]c(-c3ccccc3)c(-c3ccccc3)c2n1	25	40*	-3	-6	32	43*	15*
SMILES	NS3 helicase inh	rCAG binder-1	TAAR1 agonist	TAAR1 antagonist	core dimer inh	rCAG bind conf	dCAG dye counter	others
CCOC(=O)C1CCCN(C(=O)COc2ccc(C(=O)c3ccccc3)cc2)C1 (stereo not drawn)	·	-4	2	-10	·	·	·
O=C(C[C@@H]1C[C@@H]2c3cc(NC(=O)c4ccc5c(c4)OCO5)ccc3O[C@@H]2[C@@H](CO)O1)NCc1cccnc1	·	7	0	-10	·	·	·
CN(CC(=O)Nc1ccc(OC(F)(F)F)cc1)C1CCCCC1	-9	-3	14	-13	-2	·	·
CCCCC[C@@H]1C=C(C(=O)O)[C@H](c2ccc(Cl)cc2)N1S(=O)(=O)c1ccc(C)cc1	·	79*	-1	15	·	64*	28*
COc1ccc(-n2nc3c(c2NC(=O)c2ccc(S(=O)(=O)N4CCOCC4)cc2)CS(=O)C3)cc1 (stereo not drawn)	-10	1	0	12	3	·	·
Cc1cc(NS(=O)(=O)c2ccc(NC(=O)CSc3nnc(-c4ccccn4)n3Cc3ccco3)cc2)nc(C)n1	·	22	·	·	·	·	·
Cc1cc(NC(=O)Cc2cn(Cc3ccccc3)c3ccccc23)ccc1Oc1cccnc1	·	13	-1	-2	·	·	·
Oc1ccc(C=NN=C2c3ccccc3-c3ccccc32)c(O)c1	·	49*	3	-5	·	49*	32*

Compound activity deposited in PubChem by The Scripps Research Institute Molecular Screening Center.
